In ChEMBL document CHEMBL1154187, “Synthesis and biological evaluation of 2-heteroarylthioalkanoic acid analogues of clofibric acid as peroxisome proliferator-activated receptor alpha agonists” (J Med Chem, 2009):
One block for each compound: values may come before it. The source made the active and inactive calls. The calls are words filed in the database; no cut-off is given here.

Assays:
Type in all cases: functional, cell-based
[1] = molecular target: T1, Peroxisome proliferator-activated receptor alpha (Homo sapiens) (UniProt Q07869); assay: Agonist activity at human PPARalpha expressed in HEK293 cells assessed as receptor transactivation at 150 uM by luciferase reporter gene assay relative to control
T1 sequence (whole entry): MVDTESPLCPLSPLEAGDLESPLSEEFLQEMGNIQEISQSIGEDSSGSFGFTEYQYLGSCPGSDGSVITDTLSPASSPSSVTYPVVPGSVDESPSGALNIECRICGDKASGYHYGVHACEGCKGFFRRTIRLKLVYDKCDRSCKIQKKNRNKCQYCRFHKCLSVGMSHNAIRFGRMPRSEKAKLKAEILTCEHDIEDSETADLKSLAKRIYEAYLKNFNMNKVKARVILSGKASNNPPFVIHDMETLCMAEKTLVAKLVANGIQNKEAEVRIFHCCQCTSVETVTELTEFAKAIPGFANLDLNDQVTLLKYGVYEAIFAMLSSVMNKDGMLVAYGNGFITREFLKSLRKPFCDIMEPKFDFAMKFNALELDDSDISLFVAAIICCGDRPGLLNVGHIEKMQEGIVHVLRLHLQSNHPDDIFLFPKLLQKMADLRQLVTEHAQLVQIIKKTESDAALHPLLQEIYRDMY
Procedure, shortened: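 Cells co-transfected by calcium phosphate with human PPARα expression plasmid, luciferase reporter and renilla in serum-free medium. Ligand in DMSO (≤0.1% v/v final) added 6 h post-transfection at 150 μM. Luciferase normalized to renilla, expressed as fold activation over untreated cells; at least three separate experiments, mean ± SEM.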

[2] = molecular target: T2, Peroxisome proliferator-activated receptor alpha (Homo sapiens, UniProt Q07869); assay: Agonist activity at human PPARalpha expressed in HEK293 cells assessed as receptor transactivation at by luciferase reporter gene assay
T2 sequence (Q07869 whole entry): T1 sequence (whole entry)
Procedure, shortened: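 Human PPARα reporter-gene transactivation: calcium phosphate co-transfection of receptor plasmid, luciferase reporter and renilla. Ligand in DMSO (≤0.1% v/v final) added 6 h after transfection at five concentrations, 1 to 150 μM. At least three separate experiments, ± SEM.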

[3] = molecular target: T1, Peroxisome proliferator-activated receptor alpha (Homo sapiens); assay: Agonist activity at PPARalpha in human HepG2 cells assessed as increase in CPT1A mRNA expression at 150 uM after 48 hrs by RTqPCR relative to untreated control
Procedure, shortened: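 HepG2 grown in DMEM + 10% FBS, 37 °C, 5% CO2; 1×10^6 cells seeded in six-well dishes, grown 24 h, then given ligand at 150 μM or DMSO vehicle for 48 h. Total RNA by TRIzol; SYBR Green RTqPCR, primers 150 nM final, 60 ng cDNA, 40 cycles. CPT1A normalized to cyclophilin and to vehicle-treated cells; mean ± SEM of four determinations in duplicate.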

fold change (FC) [1]: 2.9
EC50 [2]: 33.3 µM
SMILES: COc1ccc2sc(SC(C)C(=O)O)nc2c1 (racemic)

fold change (FC) [1]: 2.9
Activity [3]: Active
EC50 [2]: 1.9 µM
SMILES: COc1ccc2sc(S[C@@H](C)C(=O)O)nc2c1

fold change (FC) [1]: 1.7
EC50 [2]: 36.1 µM
SMILES: CC(C)(Sc1nc2ccc(C(F)(F)F)cc2s1)C(=O)O

fold change (FC) [1]: 3.3
EC50 [2]: 69.3 µM
SMILES: CCOc1ccc2nc(SC(C)(C)C(=O)O)sc2c1

fold change (FC) [1]: 2.3
EC50 [2]: 57.3 µM
SMILES: COc1ccc2sc(S[C@H](C)C(=O)O)nc2c1

fold change (FC) [1]: 1.9
EC50 [2]: 46.3 µM
SMILES: CC(C)(Sc1nc2cc(C#N)ccc2s1)C(=O)O

fold change (FC) [1]: 2.6
EC50 [2]: 45.8 µM
SMILES: CC(C)(Sc1nc2ccc(Br)cc2s1)C(=O)O

fold change (FC) [1]: 3.4
EC50 [2]: 62.5 µM
SMILES: CC(Sc1nc2cc(Cl)ccc2s1)C(=O)O (racemic)

fold change (FC) [1]: 2
EC50 [2]: 45.8 µM
SMILES: COc1ccc2sc(SC(C)(C)C(=O)O)nc2c1

Activity [1]: inactive
SMILES: CC(C)(Sc1nc2cc(C(F)(F)F)ccc2s1)C(=O)O

fold change (FC) [1]: 1.7
EC50 [2]: 38.9 µM
SMILES: CC(C)(Sc1nc2ccc(Cl)cc2s1)C(=O)O

fold change (FC) [1]: 1.6
EC50 [2]: 35.9 µM
SMILES: CC(C)(Sc1nc2cc(Cl)ccc2s1)C(=O)O

Activity [1]: inactive
SMILES: CC(C)(Sc1nc2ccc(C#N)cc2s1)C(=O)O

fold change (FC) [1]: 4.5
Activity [3]: Active
EC50 [2]: 2.5 µM
SMILES: CC(C)(Sc1nc2cc(Br)ccc2s1)C(=O)O

fold change (FC) [1]: 4.5
EC50 [2]: 73.5 µM
SMILES: C[C@@H](Sc1nc2cc(Cl)ccc2s1)C(=O)O

fold change (FC) [1]: 2.6
EC50 [2]: 55.9 µM
SMILES: C[C@H](Sc1nc2cc(Cl)ccc2s1)C(=O)O

Activity [1]: inactive
SMILES: CC(C)(Sc1nc2ccccc2s1)C(=O)O

The next lines start with the compound.

SMILES: CC(Sc1nc2cc(Br)ccc2s1)C(=O)O (racemic)
fold change (FC) [1]: 3.2
EC50 [2]: 9.3 µM

SMILES: CC(Sc1nc2cc(C#N)ccc2s1)C(=O)O (racemic)
Activity [1]: inactive

SMILES: CCCC(Sc1nc2ccc(OCC)cc2s1)C(=O)O (racemic)
fold change (FC) [1]: 4.7
EC50 [2]: 14.8 µM

SMILES: CCCCCCC(Sc1nc2cc(Cl)ccc2s1)C(=O)O (racemic)
Activity [1]: inactive

SMILES: CC(C)(Sc1cccs1)C(=O)O
Activity [1]: inactive

SMILES: O=C(O)C(Sc1nc2cc(Cl)ccc2s1)c1ccccc1 (racemic)
fold change (FC) [1]: 1.6
EC50 [2]: 14.3 µM

SMILES: CC(C)(Sc1ccccn1)C(=O)O
Activity [1]: inactive

SMILES: CCOc1ccc2nc(SC(C)C(=O)O)sc2c1 (racemic)
fold change (FC) [1]: 2.6
EC50 [2]: 9.8 µM

SMILES: CC(Sc1nc2ccc(Br)cc2s1)C(=O)O (racemic)
fold change (FC) [1]: 1.9
EC50 [2]: 84.3 µM

SMILES: CC(C)(Sc1ccc(Cl)s1)C(=O)O
fold change (FC) [1]: 2.8
fold change (FC) [3]: 2
EC50 [2]: 1.8 µM

SMILES: CC(C)(Oc1ccc(Cl)cc1)C(=O)O
fold change (FC) [1]: 1.6
fold change (FC) [3]: 2

SMILES: CCCC(Sc1nc2cc(Cl)ccc2s1)C(=O)O (racemic)
fold change (FC) [1]: 2.7
EC50 [2]: 9.3 µM
